According to ChEMBL document CHEMBL1649355, “Synthesis and biological evaluation of novel 2,4-disubstituted-1,3-thiazoles as anti-Candida spp. agents” (2011):
Converted amounts (≈) assume the structure as drawn.

Assays:
Pichia kudriavzevii [1] = experiment: Antifungal activity against Candida krusei after 24 hrs by broth microdilution method
Candida albicans [2] = experiment: Antifungal activity against Candida albicans after 24 hrs by broth microdilution method
Nakaseomyces glabratus [3] = experiment: Antifungal activity against Candida glabrata after 24 hrs
[Candida] sake [4] = Antifungal activity against Candida sake after 24 hrs by broth microdilution method; conditions: Fermentozyma sake
Candida tropicalis [5] = experiment: Antifungal activity against Candida tropicalis after 24 hrs by broth microdilution method
Nakaseomyces glabratus [6] = experiment: Antifungal activity against Candida glabrata after 24 hrs by MTT assay; type: functional
Procedure, shortened: (§1)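 Broth microdilution in Sabouraud dextrose broth per NCCLS guidance, tested against clinical Candida isolates (20 strains across species). Compounds dissolved in DMSO and serially diluted to final concentrations of 0.125–256. Inoculum 10³/mL. Each plate carried fungus-only and medium-only controls. Incubated 24 h at 37 °C. MIC reported as range per species.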

Candida tropicalis [7] = experiment: Antifungal activity against Candida tropicalis after 24 hrs by MTT assay; type: functional
Procedure, shortened: as §1

[Candida] sake [8] = Antifungal activity against Candida sake after 24 hrs by MTT assay; type: functional; conditions: Fermentozyma sake
Procedure, shortened: as §1

Pichia kudriavzevii [9] = experiment: Antifungal activity against Candida krusei after 24 hrs by MTT assay; type: functional
Procedure, shortened: as §1

Candida albicans [10] = experiment: Antifungal activity against Candida albicans after 24 hrs by MTT assay; type: functional
Procedure, shortened: as §1

Row | Structure (SMILES) | MIC (Pichia kudriavzevii [1]) [µg/mL] | MIC (Candida albicans [2]) [µg/mL] | MIC (Nakaseomyces glabratus [3]) [µg/mL] | MIC ([Candida] sake [4]) [µg/mL] | MIC (Candida tropicalis [5]) [µg/mL] | MIC (Nakaseomyces glabratus [6]) [µg/mL] | MIC (Candida tropicalis [7]) [µg/mL] | MIC ([Candida] sake [8]) [µg/mL] | MIC (Pichia kudriavzevii [9]) [µg/mL] | MIC (Candida albicans [10]) [µg/mL]
1 | Cc1ccc(-c2csc(N/N=C\c3ccco3)n2)cc1 | 32 (≈ 113 µM) | 0.5 (≈ 1.76 µM) | 4 (≈ 14.1 µM) | 16 (≈ 56.5 µM) | 64 (≈ 226 µM) | – | – | – | – | –
2 | COc1ccc(-c2csc(N/N=C\c3ccco3)n2)cc1 | 16 (≈ 53.4 µM) | 0.5 (≈ 1.67 µM) | 4 (≈ 13.4 µM) | 32 (≈ 107 µM) | 64 (≈ 214 µM) | – | – | – | – | –
3 | C/C(=N/Nc1nc(-c2ccc(C)cc2)cs1)c1ccco1 | 64 (≈ 215 µM) | 0.5 (≈ 1.68 µM) | 4 (≈ 13.5 µM) | 32 (≈ 108 µM) | 64 (≈ 215 µM) | – | – | – | – | –
4 | COc1ccc(-c2csc(N/N=C(/C)c3ccco3)n2)cc1 | 16 (≈ 51.1 µM) | 0.5 (≈ 1.6 µM) | 4 (≈ 12.8 µM) | 16 (≈ 51.1 µM) | 128 (≈ 408 µM) | – | – | – | – | –
5 | Cc1ccc(-c2csc(N/N=C\c3cccs3)n2)cc1 | 16 (≈ 53.4 µM) | 4 (≈ 13.4 µM) | 0.5 (≈ 1.67 µM) | 8 (≈ 26.7 µM) | 64 (≈ 214 µM) | – | – | – | – | –
6 | COc1ccc(-c2csc(N/N=C\c3cccs3)n2)cc1 | 64 (≈ 203 µM) | 0.125 (≈ 0.396 µM) | 0.5 (≈ 1.59 µM) | 32 (≈ 101 µM) | 128 (≈ 406 µM) | – | – | – | – | –
7 | C/C(=N/Nc1nc(-c2ccc(C)cc2)cs1)c1cccs1 | 32 (≈ 102 µM) | 0.5 (≈ 1.6 µM) | 2 (≈ 6.38 µM) | 32 (≈ 102 µM) | 128 (≈ 408 µM) | – | – | – | – | –
8 | COc1ccc(-c2csc(N/N=C(/C)c3cccs3)n2)cc1 | 64 (≈ 194 µM) | 0.125 (≈ 0.379 µM) | 2 (≈ 6.07 µM) | 32 (≈ 97.1 µM) | 8 (≈ 24.3 µM) | – | – | – | – | –
9 | C/C(=N/Nc1nc(-c2ccc(C)cc2)cs1)c1ccccn1 | 64 (≈ 208 µM) | 2 (≈ 6.48 µM) | 4 (≈ 13 µM) | 32 (≈ 104 µM) | 64 (≈ 208 µM) | – | – | – | – | –
10 | COc1ccc(-c2csc(N/N=C(/C)c3ccccn3)n2)cc1 | 16 (≈ 49.3 µM) | 0.5 (≈ 1.54 µM) | 8 (≈ 24.7 µM) | 32 (≈ 98.6 µM) | 64 (≈ 197 µM) | – | – | – | – | –
11 | Cc1ccc(-c2csc(N/N=C\c3cccnc3)n2)cc1 | 32 (≈ 109 µM) | 0.125 (≈ 0.425 µM) | 0.5 (≈ 1.7 µM) | 16 (≈ 54.4 µM) | 128 (≈ 435 µM) | – | – | – | – | –
12 | COc1ccc(-c2csc(N/N=C\c3cccnc3)n2)cc1 | 32 (≈ 103 µM) | 4 (≈ 12.9 µM) | 16 (≈ 51.5 µM) | 16 (≈ 51.5 µM) | 64 (≈ 206 µM) | – | – | – | – | –
13 | C/C(=N/Nc1nc(-c2ccc(C)cc2)cs1)c1cccnc1 | 64 (≈ 208 µM) | 0.5 (≈ 1.62 µM) | 2 (≈ 6.48 µM) | 16 (≈ 51.9 µM) | 16 (≈ 51.9 µM) | – | – | – | – | –
14 | COc1ccc(-c2csc(N/N=C(/C)c3cccnc3)n2)cc1 | 128 (≈ 395 µM) | 8 (≈ 24.7 µM) | 8 (≈ 24.7 µM) | 32 (≈ 98.6 µM) | 128 (≈ 395 µM) | – | – | – | – | –
15 | Cc1ccc(-c2csc(N/N=C\c3ccncc3)n2)cc1 | 128 (≈ 435 µM) | 0.5 (≈ 1.7 µM) | 4 (≈ 13.6 µM) | 32 (≈ 109 µM) | 64 (≈ 217 µM) | – | – | – | – | –
16 | COc1ccc(-c2csc(N/N=C\c3ccncc3)n2)cc1 | 16 (≈ 51.5 µM) | 0.125 (≈ 0.403 µM) | 0.5 (≈ 1.61 µM) | 32 (≈ 103 µM) | 16 (≈ 51.5 µM) | – | – | – | – | –
17 | C/C(=N/Nc1nc(-c2ccc(C)cc2)cs1)c1ccncc1 | 32 (≈ 104 µM) | 0.5 (≈ 1.62 µM) | 4 (≈ 13 µM) | 32 (≈ 104 µM) | 32 (≈ 104 µM) | – | – | – | – | –
18 | COc1ccc(-c2csc(N/N=C(/C)c3ccncc3)n2)cc1 | 128 (≈ 395 µM) | 0.5 (≈ 1.54 µM) | 4 (≈ 12.3 µM) | 16 (≈ 49.3 µM) | 32 (≈ 98.6 µM) | – | – | – | – | –
19 | Cc1ccc(-c2csc(N/N=C\c3cccc4ccccc34)n2)cc1 | 16 (≈ 46.6 µM) | 2 (≈ 5.82 µM) | 16 (≈ 46.6 µM) | 32 (≈ 93.2 µM) | 16 (≈ 46.6 µM) | – | – | – | – | –
20 | COc1ccc(-c2csc(N/N=C\c3cccc4ccccc34)n2)cc1 | 32 (≈ 89 µM) | 4 (≈ 11.1 µM) | 2 (≈ 5.56 µM) | 16 (≈ 44.5 µM) | 64 (≈ 178 µM) | – | – | – | – | –
21 | C/C(=N/Nc1nc(-c2ccc(C)cc2)cs1)c1ccc2ccccc2c1 | 32 (≈ 89.5 µM) | 2 (≈ 5.59 µM) | 0.5 (≈ 1.4 µM) | 16 (≈ 44.8 µM) | 4 (≈ 11.2 µM) | – | – | – | – | –
22 | COc1ccc(-c2csc(N/N=C(/C)c3ccc4ccccc4c3)n2)cc1 | 256 (≈ 685 µM) | 2 (≈ 5.36 µM) | 2 (≈ 5.36 µM) | 16 (≈ 42.8 µM) | 64 (≈ 171 µM) | – | – | – | – | –
23 | Cc1ccc(-c2csc(N/N=C\c3ccc4c(c3)OCO4)n2)cc1 | 64 (≈ 190 µM) | 0.125 (≈ 0.37 µM) | 4 (≈ 11.9 µM) | 8 (≈ 23.7 µM) | 16 (≈ 47.4 µM) | – | – | – | – | –
24 | COc1ccc(-c2csc(N/N=C\c3ccc4c(c3)OCO4)n2)cc1 | 64 (≈ 181 µM) | 0.5 (≈ 1.41 µM) | 4 (≈ 11.3 µM) | 8 (≈ 22.6 µM) | 64 (≈ 181 µM) | – | – | – | – | –
25 | Cc1ccc(-c2csc(N/N=C\c3c[nH]c4ccccc34)n2)cc1 | 32 (≈ 96.3 µM) | 0.125 (≈ 0.376 µM) | 4 (≈ 12 µM) | 32 (≈ 96.3 µM) | 64 (≈ 193 µM) | – | – | – | – | –
26 | COc1ccc(-c2csc(N/N=C\c3c[nH]c4ccccc34)n2)cc1 | 64 (≈ 184 µM) | 32 (≈ 91.8 µM) | 0.5 (≈ 1.44 µM) | 8 (≈ 23 µM) | 64 (≈ 184 µM) | – | – | – | – | –
27 | C/C(=N/Nc1nc(-c2ccc(C)cc2)cs1)c1cc2ccccc2oc1=O | – | – | – | – | – | 0.5 (≈ 1.33 µM) | 128 (≈ 341 µM) | 32 (≈ 85.2 µM) | 128 (≈ 341 µM) | 0.125 (≈ 0.333 µM)
28 | COc1ccc(-c2csc(N/N=C(/C)c3cc4ccccc4oc3=O)n2)cc1 | 32 (≈ 81.7 µM) | 2 (≈ 5.11 µM) | 2 (≈ 5.11 µM) | 32 (≈ 81.7 µM) | 2 (≈ 5.11 µM) | – | – | – | – | –
29 | Clc1ccccc1C(c1ccccc1)(c1ccccc1)n1ccnc1 [CLOTRIMAZOLE] | – | 2 (≈ 5.8 µM) | 2 (≈ 5.8 µM) | 16 (≈ 46.4 µM) | – | – | – | – | – | –
30 | OC(Cn1cncn1)(Cn1cncn1)c1ccc(F)cc1F [FLUCONAZOLE] | 8 (≈ 26.1 µM) | 4 (≈ 13.1 µM) | 4 (≈ 13.1 µM) | 32 (≈ 104 µM) | 4 (≈ 13.1 µM) | – | – | – | – | –
